We go through 1 compound from ChEMBL document CHEMBL4354812, “N-Benzyl/Aryl Substituted Tryptanthrin as Dual Inhibitors of Indoleamine 2,3-Dioxygenase and Tryptophan 2,3-Dioxygenase” (J Med Chem, 2019).

In assay [1] the target is T1, Tryptophan 2,3-dioxygenase (Homo sapiens, UniProt P48775). Kind of assay: Inhibition of human TDO transfected in HEK293 cells assessed as reduction in kynurenine production using L-tryptophan as substrate incubated for 12 hrs. It counts as cell-based. In outline:
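U87 MG cells (hIDO2) or HEK293 cells (hTDO) were transiently transfected at 80% confluence, with empty vector as control. After 18 h, cells were seeded 2.5 × 10⁴/well in medium with 200 μM L-Trp. Compound serial dilutions were added after a further 6 h (IDO2) or 12 h (TDO). Reactions were stopped 24 h (IDO2) or 8 h (TDO) later with TCA, heated 65 °C 15 min, and Kyn read with DMAB at 492 nm. IC50 by nonlinear regression.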
Target sequence in this assay (P48775 whole entry): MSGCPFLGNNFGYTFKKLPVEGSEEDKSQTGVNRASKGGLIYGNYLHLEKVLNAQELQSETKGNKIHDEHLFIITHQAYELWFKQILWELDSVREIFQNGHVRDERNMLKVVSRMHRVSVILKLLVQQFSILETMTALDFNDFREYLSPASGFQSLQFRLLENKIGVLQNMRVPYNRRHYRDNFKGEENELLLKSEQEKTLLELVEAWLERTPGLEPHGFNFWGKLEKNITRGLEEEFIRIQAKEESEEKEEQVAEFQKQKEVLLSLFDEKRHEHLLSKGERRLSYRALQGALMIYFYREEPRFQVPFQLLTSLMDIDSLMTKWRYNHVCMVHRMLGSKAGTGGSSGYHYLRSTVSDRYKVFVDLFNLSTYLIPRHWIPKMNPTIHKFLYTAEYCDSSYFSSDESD

Assay [2] has as its target T2, Indoleamine 2,3-dioxygenase 2 (Homo sapiens) (UniProt Q6ZQW0).
T2 sequence (whole entry): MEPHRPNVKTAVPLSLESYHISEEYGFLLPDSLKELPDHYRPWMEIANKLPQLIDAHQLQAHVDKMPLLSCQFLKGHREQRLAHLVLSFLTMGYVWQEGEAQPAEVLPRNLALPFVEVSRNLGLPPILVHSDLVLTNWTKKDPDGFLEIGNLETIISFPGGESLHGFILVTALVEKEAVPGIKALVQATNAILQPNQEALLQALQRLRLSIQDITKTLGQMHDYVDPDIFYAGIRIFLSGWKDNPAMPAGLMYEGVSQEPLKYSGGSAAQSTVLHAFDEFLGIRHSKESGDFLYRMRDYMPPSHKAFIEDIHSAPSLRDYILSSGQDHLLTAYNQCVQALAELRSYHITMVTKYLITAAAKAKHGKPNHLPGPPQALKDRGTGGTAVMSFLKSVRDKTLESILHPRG
The experiment in a line: Binding affinity to human IDO2 assessed as change in spectral signal at 200 uM by CPMG NMR spectrometry analysis.

Assay [3] has as its target T2, Indoleamine 2,3-dioxygenase 2 (Homo sapiens). The experiment in a line: Binding affinity to human IDO2 at 200 uM by STD NMR spectrometry analysis.
The target in assay [4] is T1, Tryptophan 2,3-dioxygenase. Kind of assay: Binding affinity to human TDO at 200 uM by STD NMR spectrometry analysis.
Target sequence in this assay (P48775 whole entry, looked up): as the sequence (P48775 whole entry) above
The species entered for assay [5] is Homo sapiens. The experiment in a line: Inhibition of IDO1/TDO in IFNgamma-treated human HeLa cells assessed as T cell proliferation at 1 uM measured after 2 days in presence of IL-2, anti-CD3 and IFN-gamma by CFSE dye based flow cytometry analysis (reference value: 11.7 %). Also on record: scale not given: the % may be the effect or the level left. Summed up:
(§1)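 CFSE-labelled human PBMC lymphocytes (1 × 10⁶/well) were cocultured with HeLa cells (2 × 10⁵/well), a 5:1 ratio, in 150 U/mL IL-2, 100 ng/mL anti-CD3 and 60 ng/mL IFN-γ. Compound was tested at 40 nM, 200 nM, 500 nM or 1 μM. Proliferation was read by flow cytometry after 2 days, three independent experiments.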
In general terms: In flow cytometry, cells or beads pass a laser one at a time.

The species entered for assay [6] is Homo sapiens. Kind of assay: Inhibition of IDO1/TDO in IFNgamma-treated human HeLa cells assessed as T cell proliferation at 200 nM measured after 2 days in presence of IL-2, anti-CD3 and IFN-gamma by CFSE dye based flow cytometry analysis (reference value: 11.7 %). Also on record: scale not given: the % may be the effect or the level left. Summed up: as §1
For assay [7], the species on record is Homo sapiens. Kind of assay: Inhibition of IDO1/TDO in IFNgamma-treated human HeLa cells assessed as T cell proliferation at 500 nM measured after 2 days in presence of IL-2, anti-CD3 and IFN-gamma by CFSE dye based flow cytometry analysis (reference value: 11.7 %). Also on record: scale not given: the % may be the effect or the level left. In outline:
as §1

Assay [8] has as its system Rattus norvegicus. The experiment in a line: In vivo inhibition of IDO1/2/TDO in Sprague-Dawley rat assessed as increase in tryptophan level in lung at 30 mg/kg, ig administered as single dose by LC-MS analysis. In kind it is functional, organism-based. Summed up:
(§2)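 Naive SD rats received a single ig dose of 30 mg/kg in 0.5% CMC-Na, with vehicle as control. Lungs were dissected and Trp and Kyn quantified by LC–MS, with the Kyn/Trp ratio calculated. n = 3–4 rats/group.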

In assay [9] the test system is Rattus norvegicus. Kind of assay: In vivo inhibition of IDO1/2/TDO in Sprague-Dawley rat assessed as decrease in kynurenine level in lung at 30 mg/kg, ig administered as single dose by LC-MS analysis. It counts as functional, organism-based. Summed up:
as §2

For assay [10], the system named is Rattus norvegicus. The experiment in a line: In vivo inhibition of IDO1/2/TDO in Sprague-Dawley rat assessed as decrease in kynurenine/tryptophan ratio in lung at 30 mg/kg, ig administered as single dose by LC-MS analysis. In kind it is functional, organism-based. Summed up:
as §2

The test system of assay [11] is Lewis lung carcinoma cell line. Kind of assay: Antitumor activity against mouse LLC cells implanted in C57BL/6 mouse assessed as reduction in tumor weight at 45 mg/kg, po qd administered for 2 weeks and measured post-treatment. In kind it is functional, organism-based. In outline: (§3)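 Tumor cells (LLC, or H22 ascites cells after two intraperitoneal passages in Kunming mice) injected sc into the right forelimb at 2 × 10⁶ per mouse, in female 6–8-week C57BL/6 or Kunming mice. Oral dosing once daily began at 5 mm tumor diameter and continued 2 weeks. Vehicle was 0.5% CMC-Na. Volume was read by caliper every 2 days as long × short²/2. Tumors were weighed at sacrifice. n = 9–10/group.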

Assay [12] has as its system Lewis lung carcinoma cell line. The experiment in a line: Antitumor activity against mouse LLC cells implanted in C57BL/6 mouse assessed as reduction in tumor volume at 45 mg/kg, po qd administered for 2 weeks and measured at 2 days interval during compound dosing relative to control. In kind it is functional. Set-up: scale not given: the % may be the effect or the level left. In outline:
as §3

Assay [13] concerns Lewis lung carcinoma cell line. Kind of assay: Antitumor activity against mouse LLC cells implanted in C57BL/6 mouse assessed as tumor regression at 45 mg/kg, po qd administered for 2 weeks and measured post-treatment. In kind it is functional, organism-based. Summed up: as §3
The next assay deals with H22. Kind of assay: Antitumor activity against mouse H22 cells implanted in Kunming mouse assessed as reduction in tumor volume at 45 mg/kg, po qd administered for 2 weeks and measured at 2 days interval during compound dosing relative to control. It counts as functional. Also on record: scale not given: the % may be the effect or the level left. Summed up:
as §3

For assay [14], the system named is Mus musculus. Kind of assay: In vivo blockade of kynurenine pathway in C57BL/6 mouse implanted with mouse LLC cells assessed as decrease in kynurenine level in tumor at 45 mg/kg, po qd for 2 weeks by LC-MS analysis. It counts as functional, organism-based. In outline:
(§4)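 LLC tumor-bearing C57BL/6 mice received oral dosing once daily in 0.5% CMC-Na for 2 weeks. Tumors were dissected and Trp and Kyn measured by LC–MS on a C18 column with acetonitrile/0.1% formic acid gradient (5–80%), positive ion mode, m/z 205 (Trp) and 209 (Kyn), metronidazole internal standard. Kyn/Trp ratio calculated. n = 4–6/group.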

For assay [15], the system named is Mus musculus. The experiment in a line: In vivo blockade of kynurenine pathway in C57BL/6 mouse implanted with mouse LLC cells assessed as increase in tryptophan level in tumor at 45 mg/kg, po qd for 2 weeks by LC-MS analysis. It counts as functional, organism-based. In outline: as §4
Assay [16] concerns Mus musculus. Kind of assay: In vivo blockade of kynurenine pathway in C57BL/6 mouse implanted with mouse LLC cells assessed as decrease in kynurenine/tryptophan ratio in tumor at 45 mg/kg, po qd for 2 weeks by LC-MS analysis. In kind it is functional, organism-based. In outline:
as §4

In assay [17] the test system is Mus musculus. The experiment in a line: In vivo blockade of kynurenine pathway in Kunming mouse implanted with mouse H22 cells assessed as increase in tryptophan level in serum at 45 mg/kg, po qd for 2 weeks by HPLC analysis. It counts as functional, organism-based. In outline: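 H22 tumor-bearing Kunming mice received oral dosing once daily in 0.5% CMC-Na for 2 weeks. Serum Trp and Kyn were measured by HPLC on a C18 column with 15 mM sodium acetate (pH 3.6) containing 4% acetonitrile, UV detection at 280 and 360 nm. Kyn/Trp ratio calculated. n = 9–10/group.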

Active and inactive are the calls of the source. The calls are words filed in the database; no cut-off is given here.

As a reminder, the IC50 is the concentration at which inhibition is half-maximal. `CN1CCN(Cc2ccc3nc4n(c(=O)c3c2)-c2ccc(F)cc2C4=O)CC1`: the IC50 in assay [1] was 90 nM. Also, the outcome (in assay [2]; in assay [3]; in [4]; in assay [11]; in the assay on Mus musculus [14]; in the assay with Mus musculus [16]) was Active. Further, in the assay with Mus musculus [17], the result was Active. For the same compound, the Activity is 52.8% in the assay listed under Homo sapiens [5]; 39.8% in the assay filed under Homo sapiens [6]; 51.4% in the assay filed under Homo sapiens [7]; 56.2% in assay [12]; 47.3% in the assay with H22. In addition, the inhibition entry in the assay with Rattus norvegicus [8], in the assay on Rattus norvegicus [9] and in the assay with Rattus norvegicus [10] was “Active” each time. The result (in [13]; in the assay with Mus musculus [15]) was inactive.
